By DC50 is commonly meant the midpoint of the concentration-degradation curve. The term IC50 denotes the concentration that inhibits the measured activity by half. As a reminder, the clearance is a measure of how efficiently the substance is removed, as volume per time. A low value points to a low capacity for elimination. The term half-life denotes the time in which the quantity being followed falls by half. Read a low half-life as fast loss. Broadly, the Tmax is the time from dosing to the highest level. As a reminder, the MRT last is a mean duration of stay, worked out from the concentration-time curve. A word on the Cmax: it is the peak of the concentration-time curve. As usually defined, the AUC(0-t) is the area under the concentration-time curve up to a stated or last time point. A high value points to high exposure.

For data set [1], the target named is Protein cereblon/Tyrosine-protein kinase ABL1/Breakpoint cluster region protein (Homo sapiens, UniProt P00519+P11274+Q96SW2). Description: PROTAC activity at CRBN/Bcr-Abl in human K562 cells assessed as degrading activity by Western blotting analysis. In kind it is cell-based.
Sequence of Protein cereblon/Tyrosine-protein kinase ABL1/Breakpoint cluster region protein (P00519 whole entry): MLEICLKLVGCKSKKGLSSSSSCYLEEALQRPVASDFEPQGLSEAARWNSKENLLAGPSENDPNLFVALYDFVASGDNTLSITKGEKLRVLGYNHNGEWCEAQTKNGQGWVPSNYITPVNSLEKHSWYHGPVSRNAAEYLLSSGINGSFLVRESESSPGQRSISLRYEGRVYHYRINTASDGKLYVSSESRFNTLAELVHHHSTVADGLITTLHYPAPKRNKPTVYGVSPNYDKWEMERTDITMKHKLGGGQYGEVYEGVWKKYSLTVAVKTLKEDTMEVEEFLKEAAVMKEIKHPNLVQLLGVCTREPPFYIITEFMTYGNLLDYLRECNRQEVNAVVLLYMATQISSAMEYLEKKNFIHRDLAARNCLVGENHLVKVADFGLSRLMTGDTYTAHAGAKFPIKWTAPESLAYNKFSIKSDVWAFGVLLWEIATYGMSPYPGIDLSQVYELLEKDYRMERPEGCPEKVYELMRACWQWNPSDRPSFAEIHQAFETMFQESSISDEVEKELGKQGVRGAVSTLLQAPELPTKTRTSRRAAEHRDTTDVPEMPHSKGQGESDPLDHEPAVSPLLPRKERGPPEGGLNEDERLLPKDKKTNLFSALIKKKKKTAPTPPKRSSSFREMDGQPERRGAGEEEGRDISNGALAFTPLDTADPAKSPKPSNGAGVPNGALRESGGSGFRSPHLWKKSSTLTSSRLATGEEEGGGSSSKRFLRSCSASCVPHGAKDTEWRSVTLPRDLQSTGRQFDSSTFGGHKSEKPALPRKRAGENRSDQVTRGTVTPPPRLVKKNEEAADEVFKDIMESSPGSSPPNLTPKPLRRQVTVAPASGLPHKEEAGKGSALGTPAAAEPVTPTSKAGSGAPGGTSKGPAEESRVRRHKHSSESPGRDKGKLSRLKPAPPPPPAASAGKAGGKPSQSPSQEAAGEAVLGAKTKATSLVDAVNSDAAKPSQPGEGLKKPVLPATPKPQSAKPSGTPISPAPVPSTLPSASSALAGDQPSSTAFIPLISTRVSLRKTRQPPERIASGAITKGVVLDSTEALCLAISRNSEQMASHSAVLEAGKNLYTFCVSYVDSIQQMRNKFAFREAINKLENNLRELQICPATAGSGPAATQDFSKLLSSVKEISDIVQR
Sequence of Protein cereblon/Tyrosine-protein kinase ABL1/Breakpoint cluster region protein (P11274 whole entry): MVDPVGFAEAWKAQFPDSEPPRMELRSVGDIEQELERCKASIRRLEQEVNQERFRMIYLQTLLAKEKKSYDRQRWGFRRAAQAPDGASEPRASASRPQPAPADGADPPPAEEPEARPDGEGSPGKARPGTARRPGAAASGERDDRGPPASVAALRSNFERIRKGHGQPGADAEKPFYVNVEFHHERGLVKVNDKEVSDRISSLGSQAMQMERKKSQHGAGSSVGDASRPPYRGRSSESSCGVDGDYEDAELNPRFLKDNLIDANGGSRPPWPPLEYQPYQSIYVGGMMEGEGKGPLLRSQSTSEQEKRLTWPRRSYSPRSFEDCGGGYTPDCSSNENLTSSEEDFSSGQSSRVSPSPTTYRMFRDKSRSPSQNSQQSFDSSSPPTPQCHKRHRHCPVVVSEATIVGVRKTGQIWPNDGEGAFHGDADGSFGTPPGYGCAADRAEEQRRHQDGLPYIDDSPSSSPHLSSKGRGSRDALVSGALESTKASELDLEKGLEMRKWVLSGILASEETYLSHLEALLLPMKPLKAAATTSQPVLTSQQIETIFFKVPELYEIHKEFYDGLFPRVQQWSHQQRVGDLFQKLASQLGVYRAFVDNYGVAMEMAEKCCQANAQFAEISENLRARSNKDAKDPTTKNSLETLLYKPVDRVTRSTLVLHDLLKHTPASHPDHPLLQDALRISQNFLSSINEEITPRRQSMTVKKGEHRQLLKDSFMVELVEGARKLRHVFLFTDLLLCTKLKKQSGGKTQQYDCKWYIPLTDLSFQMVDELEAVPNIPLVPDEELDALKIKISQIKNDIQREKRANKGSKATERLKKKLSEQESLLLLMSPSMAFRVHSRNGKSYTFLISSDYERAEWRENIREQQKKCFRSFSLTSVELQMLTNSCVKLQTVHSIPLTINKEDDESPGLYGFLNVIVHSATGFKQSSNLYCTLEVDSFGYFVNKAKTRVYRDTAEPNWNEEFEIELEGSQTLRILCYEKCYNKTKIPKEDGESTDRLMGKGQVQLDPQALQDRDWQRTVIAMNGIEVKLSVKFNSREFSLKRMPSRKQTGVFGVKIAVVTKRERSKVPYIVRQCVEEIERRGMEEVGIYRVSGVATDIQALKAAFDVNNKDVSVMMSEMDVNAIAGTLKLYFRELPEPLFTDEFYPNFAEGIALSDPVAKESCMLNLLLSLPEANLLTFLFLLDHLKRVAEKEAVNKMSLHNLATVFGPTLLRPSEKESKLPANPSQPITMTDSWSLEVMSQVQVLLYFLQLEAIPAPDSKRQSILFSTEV
Sequence of Protein cereblon/Tyrosine-protein kinase ABL1/Breakpoint cluster region protein (Q96SW2 whole entry): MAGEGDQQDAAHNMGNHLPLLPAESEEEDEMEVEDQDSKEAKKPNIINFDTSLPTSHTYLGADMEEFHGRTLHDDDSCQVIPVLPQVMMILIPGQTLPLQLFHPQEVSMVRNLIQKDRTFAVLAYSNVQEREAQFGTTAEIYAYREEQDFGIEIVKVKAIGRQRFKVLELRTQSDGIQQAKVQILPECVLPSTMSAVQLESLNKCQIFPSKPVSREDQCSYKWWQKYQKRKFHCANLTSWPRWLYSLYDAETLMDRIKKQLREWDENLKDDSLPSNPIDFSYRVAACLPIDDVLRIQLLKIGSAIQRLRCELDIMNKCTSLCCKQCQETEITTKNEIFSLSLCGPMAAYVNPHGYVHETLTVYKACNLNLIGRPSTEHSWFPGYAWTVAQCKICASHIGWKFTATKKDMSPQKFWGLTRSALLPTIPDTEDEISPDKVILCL
The test system of data set [2] is K562. Briefly: Antiproliferative activity against human K562 cells assessed as cell growth inhibition measured after 48 hrs by CCK8 assay. In kind it is functional, cell-based. The conditions noted are these: K562, 48 h. The gist of the method:
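Cells were seeded at 3000-20,000 per well and given 3-fold serial dilutions of compound in medium. After 2 days at 37 °C in 5% CO2, CCK-8 reagent was added for 2-4 h and absorbance was read at 450 nm.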
Background: Tetrazolium dyes change colour on reduction, which living cells bring about.

The nature of data set [3]: Clearance in Wistar rat at 2 mg/kg, iv by LC-MS/MS analysis. It is filed as ADME, organism-based. The conditions noted are these: in vivo. A digest of the protocol: (§1)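 Single intravenous dose of 2 mg/kg into the femoral vein of female Wistar rats, given as a solution in NMP/PEG200 (1:9, v/v). Plasma was collected by sublingual vein bleeding at 0.083, 0.25, 0.5, 1, 2, 4, 6, 8, 12 and 24 h from one group of rats (n = 3). Samples were extracted and quantified by LC-MS/MS, LOQ 2.5 ng/mL.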

Data set [4] is described as follows: Half life in Wistar rat at 2 mg/kg, iv by LC-MS/MS analysis. As to conditions: in vivo. In kind it is ADME, organism-based. A digest of the protocol: as §1
Data set [5] in a line: Tmax in Wistar rat at 2 mg/kg, iv by LC-MS/MS analysis. In kind it is ADME, organism-based. The conditions noted are these: in vivo. A digest of the protocol: as §1
Data set [6] in a line: MRT (0 to t) in Wistar rat at 2 mg/kg, iv by LC-MS/MS analysis. It is filed as ADME, organism-based. As to conditions: in vivo. The gist of the method:
as §1

Data set [7] is described as follows: Apparent volume of distribution during steady state in Wistar rat at 2 mg/kg, iv by LC-MS/MS analysis. It is filed as ADME, organism-based. As to conditions: in vivo, read-out: Vdss. The gist of the method: as §1
A short description of data set [8]: Cmax in Wistar rat at 2 mg/kg, iv by LC-MS/MS analysis. It is filed as ADME, organism-based. Also on record: route intravenous, dose 2 mg/kg. As to conditions: in vivo. The gist of the method:
as §1

Data set [9] is described as follows: Apparent volume of distribution during terminal state in Wistar rat at 2 mg/kg, iv by LC-MS/MS analysis. The conditions noted are these: in vivo, read-out: Vz. In kind it is ADME, organism-based. A digest of the protocol:
as §1

The nature of data set [10]: AUC (0 to t) in Wistar rat at 2 mg/kg, iv by LC-MS/MS analysis. As to conditions: in vivo. Also on record: dose 2 mg/kg. It is filed as ADME, organism-based. The gist of the method:
as §1

Data set [11] has as its system K562. Briefly: Antitumor activity against human K562 cells xenografted in NOD-SCID mouse assessed as tumor growth inhibition at 5 mg/kg, po administered daily 10 days. As to conditions: 240 h, read-out: TGI. For orientation: In xenograft studies the graft and the host belong to different species.

As to `Cc1nc(Nc2ncc(C(=O)Nc3c(C)cccc3Cl)s2)cc(N2CCN(C(=O)CNc3cccc4c3C(=O)N(C3CCC(=O)NC3=O)C4=O)CC2)n1` (stereo not drawn), the DC50 in data set [1] came to 10 nM. Besides, the IC50 with K562 [2] came to 1.22 nM.
On to `Nc1cccc2c1CN(C1CCC(=O)NC1=O)C2=O` (stereo not drawn) [LENALIDOMIDE], for which the IC50 with K562 [2] was greater than 10000 nM.
For the compound `Cc1nc(Nc2ncc(C(=O)Nc3c(C)cccc3Cl)s2)cc(N2CCN(C(=O)CSc3cccc4c3CN(C3CCC(=O)NC3=O)C4=O)CC2)n1` (stereo not drawn), the DC50 in data set [1] was found to be 8.9 nM. Also, in the data set with K562 [2], the IC50 was 5.7 nM.
On to `Cc1nc(Nc2ncc(C(=O)Nc3c(C)cccc3Cl)s2)cc(N2CCN(C(=O)CCOCCOCCOCCOCCNc3cccc4c3C(=O)N(C3CCC(=O)NC3=O)C4=O)CC2)n1` (stereo not drawn), for which the DC50 in data set [1] was 26.1 nM. Moreover, the IC50 in the data set with K562 [2] was found to be 40.4 nM.
As for `Cc1nc(Nc2ncc(C(=O)Nc3c(C)cccc3Cl)s2)cc(N2CCN(C(=O)CCCCNc3cccc4c3C(=O)N(C3CCC(=O)NC3=O)C4=O)CC2)n1` (stereo not drawn), in data set [1], the DC50 is 11 nM. For the same compound, the 50% inhibitory concentration (IC50) in the data set on K562 [2] turned out to be 0.55 nM.
`Cc1nc(Nc2ncc(C(=O)Nc3c(C)cccc3Cl)s2)cc(N2CCN(CCCCCCOCCOCCOCCCCCC(=O)Nc3cccc4c3C(=O)N(C3CCC(=O)NC3=O)C4=O)CC2)n1` (stereo not drawn): the half-inhibitory concentration (IC50) in the data set on K562 [2] worked out at 4.1 nM.
For `Cc1nc(Nc2ncc(C(=O)Nc3c(C)cccc3Cl)s2)cc(N2CCN(C(=O)CCCNc3cccc4c3C(=O)N(C3CCC(=O)NC3=O)C4=O)CC2)n1` (stereo not drawn), the DC50 in data set [1] came to 7.8 nM. Besides, the IC50 in the data set with K562 [2] is 5.5 nM.
For the compound `Cc1nc(Nc2ncc(C(=O)Nc3c(C)cccc3Cl)s2)cc(N2CCN(C(=O)CCCCCCNc3cccc4c3C(=O)N(C3CCC(=O)NC3=O)C4=O)CC2)n1` (stereo not drawn), in data set [1], the DC50 worked out at 9 nM. Moreover, in the data set with K562 [2], the IC50 is 1.47 nM.
For the compound `Cc1nc(Nc2ncc(C(=O)Nc3c(C)cccc3Cl)s2)cc(N2CCN(C(=O)CS(=O)(=O)c3cccc4c3C(=O)N(C3CCC(=O)NC3=O)C4=O)CC2)n1` (stereo not drawn), the DC50 in data set [1] stood at 245 nM. Moreover, the IC50 with K562 [2] is 206 nM.
Take `Cc1nc(Nc2ncc(C(=O)Nc3c(C)cccc3Cl)s2)cc(N2CCN(C(=O)CCc3cccc4c3C(=O)N(C3CCC(=O)NC3=O)C4=O)CC2)n1` (stereo not drawn): the DC50 in [1] worked out at 95.4 nM. In addition, in the data set on K562 [2], the IC50 stood at 2.84 nM.
On to `Cc1nc(Nc2ncc(C(=O)Nc3c(C)cccc3Cl)s2)cc(N2CCN(C(=O)CCCC(=O)Nc3cccc4c3CN(C3CCC(=O)NC3=O)C4=O)CC2)n1` (stereo not drawn), for which the DC50 in data set [1] turned out to be 125 nM. Also, in the data set on K562 [2], the IC50 was found to be 1.03 nM.
In the case of `Nc1cccc2c1C(=O)N(C1CCC(=O)NC1=O)C2=O` (stereo not drawn) [POMALIDOMIDE], the IC50 in the data set with K562 [2] was greater than 10000 nM.
With `Cc1nc(Nc2ncc(C(=O)Nc3c(C)cccc3Cl)s2)cc(N2CCN(C(=O)CCOCCNc3cccc4c3C(=O)N(C3CCC(=O)NC3=O)C4=O)CC2)n1` (stereo not drawn), the 50% degradation concentration (DC50) in data set [1] was found to be 8.7 nM. Besides, the IC50 in the data set with K562 [2] worked out at 18.4 nM.
As to `Cc1nc(Nc2ncc(C(=O)Nc3c(C)cccc3Cl)s2)cc(N2CCN(CCCCC(=O)Nc3cccc4c3C(=O)N(C3CCC(=O)NC3=O)C4=O)CC2)n1` (stereo not drawn), the half-maximal degradation concentration (DC50) in data set [1] is 10.1 nM. Moreover, in the data set with K562 [2], the IC50 was 4.6 nM.
As for `Cc1nc(Nc2ncc(C(=O)Nc3c(C)cccc3Cl)s2)cc(N2CCN(C(=O)COc3cccc4c3C(=O)N(C3CCC(=O)NC3=O)C4=O)CC2)n1` (stereo not drawn), the DC50 in data set [1] amounted to 11.1 nM. For the same compound, the half-inhibitory concentration (IC50) in the data set on K562 [2] came to 7 nM.
With `Cc1nc(Nc2ncc(C(=O)Nc3c(C)cccc3Cl)s2)cc(N2CCN(CCSc3cccc4c3CN(C3CCC(=O)NC3=O)C4=O)CC2)n1` (stereo not drawn), the DC50 in [1] stood at 2.7 nM. In the data set on K562 [2], the IC50 is 0.51 nM.
For `Cc1nc(Nc2ncc(C(=O)Nc3c(C)cccc3Cl)s2)cc(N2CCN(CCCCNc3cccc4c3C(=O)N(C3CCC(=O)NC3=O)C4=O)CC2)n1` (stereo not drawn), in data set [3], the clearance was 24.1 mL/min/kg. The DC50 in [1] is 2.7 nM. In addition, the half-life in data set [4] is 116 min. Besides, in [5], the Tmax is 4.8 min. Moreover, the IC50 with K562 [2] stood at 0.28 nM. For the same compound, in [6], the MRT last worked out at 93 min. Besides, the figures for the Vd in data set [7] and in data set [9] were 2.78 L/kg and 4.02 L/kg, respectively. This compound gave a Cmax in [8] of 1450 ng/mL. The AUC(0-t) in data set [10] was found to be 1330 ng·h/mL.
Take `Cc1nc(Nc2ncc(C(=O)Nc3c(C)cccc3Cl)s2)cc(N2CCN(C(=O)CCCCNc3cccc4c3CN(C3CCC(=O)NC3=O)C4=O)CC2)n1` (stereo not drawn): the DC50 in data set [1] was determined as 11.1 nM. Moreover, the IC50 in the data set on K562 [2] amounted to 4.2 nM.
For the compound `Cc1nc(Nc2ncc(C(=O)Nc3c(C)cccc3Cl)s2)cc(N2CCN(C(=O)CCOCCOCCOCCOCCOCCNc3cccc4c3C(=O)N(C3CCC(=O)NC3=O)C4=O)CC2)n1` (stereo not drawn), the DC50 in [1] was found to be 10.8 nM. Also, the 50% inhibitory concentration (IC50) with K562 [2] is 31.9 nM.
For the compound `Cc1nc(Nc2ncc(C(=O)Nc3c(C)cccc3Cl)s2)cc(N2CCN(C(=O)CSc3cccc4c3C(=O)N(C3CCC(=O)NC3=O)C4=O)CC2)n1` (stereo not drawn), the 50% degradation concentration (DC50) in [1] was 5.6 nM. In the data set on K562 [2], the concentration for half-maximal inhibition (IC50) was 3.2 nM.
With `Cc1nc(Nc2ncc(C(=O)Nc3c(C)cccc3Cl)s2)cc(N2CCN(CCO)CC2)n1` [DASATINIB], the inhibition in vivo at 5 mg/kg in the data set with K562 [11] was determined as 95.1%.
Compound `Cc1nc(Nc2ncc(C(=O)Nc3c(C)cccc3Cl)s2)cc(N2CCN(C(=O)CCOCCOCCNc3cccc4c3C(=O)N(C3CCC(=O)NC3=O)C4=O)CC2)n1` (stereo not drawn) showed a clearance in data set [3] of 67.1 mL/min/kg. Also, the DC50 in data set [1] is 17.5 nM. In data set [4], this compound showed a half-life of 37.2 min. Further, the Tmax in data set [5] amounted to 4.8 min. Also, the IC50 in the data set with K562 [2] was found to be 8.05 nM. The MRT last in data set [6] amounted to 27 min. The values for the Vd in [7] and in data set [9] were 1.93 L/kg and 3.59 L/kg, respectively. Besides, the Cmax in data set [8] worked out at 1140 ng/mL. Moreover, in data set [10], the AUC(0-t) was determined as 496 ng·h/mL.
Take `Cc1nc(Nc2ncc(C(=O)Nc3c(C)cccc3Cl)s2)cc(N2CCN(C(=O)CCOCCOCCOCCNc3cccc4c3C(=O)N(C3CCC(=O)NC3=O)C4=O)CC2)n1` (stereo not drawn): the DC50 in [1] amounted to 18.4 nM. The IC50 in the data set on K562 [2] is 14.8 nM.
